Data on five compounds can be found in PMC3051377 (British Journal of Pharmacology, 2011).

Where two headings read alike, the source gives them in different places.

The target in experiment [1] is T1, Gs/olf G-proteins (Homo sapiens, UniProt P08172).
T1 sequence (P08172 1-466): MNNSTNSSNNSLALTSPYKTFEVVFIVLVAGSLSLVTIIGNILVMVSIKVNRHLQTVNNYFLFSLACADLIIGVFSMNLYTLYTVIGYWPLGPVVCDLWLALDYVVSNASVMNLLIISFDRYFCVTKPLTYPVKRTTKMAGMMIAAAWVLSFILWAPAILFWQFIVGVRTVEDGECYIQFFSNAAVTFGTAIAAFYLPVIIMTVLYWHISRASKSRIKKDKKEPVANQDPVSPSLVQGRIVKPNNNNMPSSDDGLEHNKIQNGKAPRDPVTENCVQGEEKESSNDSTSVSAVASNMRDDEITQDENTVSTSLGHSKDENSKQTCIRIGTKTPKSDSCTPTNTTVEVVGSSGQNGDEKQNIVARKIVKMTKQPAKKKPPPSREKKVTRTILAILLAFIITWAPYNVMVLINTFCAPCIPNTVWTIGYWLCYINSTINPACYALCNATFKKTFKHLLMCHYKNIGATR
The experiment in a line: biochemical. Format: binding, Chinese hamster. Conditions: for pα: cooperativity between agonist and [3H]GDP binding.

Experiment [2] has as its target T2, human M2 muscarinic receptor (Homo sapiens, UniProt P08172).
T2 sequence (P08172 1-466): T1 sequence (P08172 1-466)
Description: Agonist-stimulated [35S]GTPγS binding to membranes from M2 CHO cells. In kind it is biochemical. Conditions: for EMAX [fold over basal]: 500 pM [35S]GTPγS, 50 µM GDP; for nH: Hill coefficient, Eqn 2.

For experiment [3], the target named is T3, M2 receptor-G-protein complex (Homo sapiens, UniProt P08172).
T3 sequence (P08172 1-466): T1 sequence (P08172 1-466)
In kind it is binding. The note with it: for factor of cooperativity α between binding of [3H]GDP and agonist (pα): GDP-less membranes, n=3.

The target of experiment [4] is T2, human M2 muscarinic receptor. The experiment in a line: Competition of agonists with 1 nM [3H]NMS binding.
Experiment [5] has as its target T4, Gi/o G-proteins (Homo sapiens, UniProt P08172).
T4 sequence (P08172 1-466): T1 sequence (P08172 1-466)
Description: biochemical. In kind it is biochemical, Chinese hamster.

Experiment [6] addresses T4, Gi/o G-proteins. Description: biochemical. In kind it is binding, Chinese hamster. The note with it: for pα: cooperativity between agonist and [3H]GDP binding.
Experiment [7] has as its target T5, Gq/11 G-proteins (Homo sapiens, UniProt P08172).
T5 sequence (P08172 1-466): T1 sequence (P08172 1-466)
In kind it is binding, Chinese hamster.

Experiment [8] deals with T1, Gs/olf G-proteins. The experiment in a line: biochemical. In kind it is biochemical, Chinese hamster.
Experiment [9] concerns the target T3, M2 receptor-G-protein complex. Format: binding. The note with it: for reduction of agonist affinity by GDP (factor of cooperativity β): Eqn 8, GDP-less membranes, 1 nM [3H]NMS.
For experiment [10], the target named is T5, Gq/11 G-proteins. The experiment in a line: [35S]GTPγS binding to Gq/11 G-proteins. Format: biochemical, Chinese hamster.
In experiment [11] the test system is G-proteins in GDP-less membranes of CHO-M2 cells. The experiment in a line: Kinetics of [3H]GDP binding to GDP-less membranes. Also noted: species or system Chinese hamster. Put shortly:
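GDP-less CHO-M2 membranes, 30°C. Association of 500 nM [³H]GDP was measured after 20 min pre-incubation with buffer, 10 or 100 µM agonist, or 0.1 µM antagonist. For dissociation, membranes were prelabelled with 500 nM [³H]GDP for 180 min, then chased with 50 µM GDP alone or with ligand. Slow and fast rate constants came from biphasic fits.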

Experiment [12] has the same test system. The experiment in a line: Equilibrium [3H]GDP binding to GDP-less membranes. Also noted: species or system Chinese hamster. Put shortly: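 GDP-less membranes from CHO-M2 cells were made by treatment with 1 M ammonium sulphate for 3 h at 4°C, then renatured 1 h in 20% glycerol. Incubation was 5 h at 30°C in 100 mM NaCl, 20 mM Na-HEPES, 10 mM MgCl₂ (pH 7.4) with 1 mM DTT. Assays were homologous competition at 1 or 5 µM [³H]GDP, plus saturation. Non-specific binding was taken with 50 µM GDP. Three experiments, quadruplicate; Hill-equation fits.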

Experiment [13] concerns Gs/olf G-proteins. Description: Kinetics of 500 nM [3H]GDP binding to Gs/olf G-proteins. Conditions: Control. Also noted: species or system Chinese hamster.
In experiment [14] the test system is Gi/o G-proteins. Description: Kinetics of 500 nM [3H]GDP binding to Gi/o G-proteins. Also noted: species or system Chinese hamster.
Experiment [15] concerns G-proteins in GDP-less membranes of CHO-M2 cells. Description: Kinetics of [35S]GTPγS binding to GDP-less membranes. Also noted: species or system Chinese hamster. In outline: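 GDP-less CHO-M2 membranes, 30°C. Association of 1 nM [³⁵S]GTPγS was measured after 20 min pre-incubation with buffer or 100 µM agonist, ±50 µM GDP. For dissociation, membranes were preloaded 90 min with 1 nM [³⁵S]GTPγS ±50 µM GDP, then chased with 1 µM GTPγS alone or with agonist. Filtration on glass-fibre filters, scintillation counting. Three experiments in quadruplicate; exponential association/dissociation fits.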

[16] abbreviates: Control (crude membranes), fraction of receptors in low-affinity state.
The mark [17] stands for this setting: 1 nM [35S]GTPγS, GDP-less membranes, no GDP, no ligand.
The mark [18] stands for this setting: NMS (100 nM), presence of 50 µM GDP.

On to `C[N+](C)(C)Cc1ccco1` [Furmethide], for which the pα was −1.0 ± 0.1 on Gs/olf G-proteins [1] (Gs/olf); −2.4 ± 0.2 on Gi/o G-proteins [6] (Gi/o); −0.32 ± 0.05 on Gq/11 G-proteins [7] (Gq/11, cooperativity between agonist and [3H]GDP binding). Also, the pKA on Gs/olf G-proteins [1] (Gs/olf, equilibrium dissociation constant of agonist, Eqn 7) was 7.10 ± 0.05; on Gi/o G-proteins [6] (Gi/o, equilibrium dissociation constant of agonist, Eqn 7), 7.13 ± 0.05; on Gq/11 G-proteins [7] (Gq/11, equilibrium dissociation constant of agonist, Eqn 7) it was 7.17 ± 0.06. Further, the “maximal increase of [35S]GTPγS binding (Emax)” value in experiment [2] amounted to 3.1 fold increase. In addition, in [2], the “EMAX [fold over basal]” value was 3.12 ± 0.08 fold over basal. Further, in experiment [2], the nH came to 0.82 ± 0.05. In addition, the EC50 in experiment [2] (read-out: half-effective concentrations (EC50), stimulation of [35S]GTPγS binding) amounted to 7000 nM. In experiment [3] (10 µM [3H]GDP), the “factor of cooperativity α between binding of [3H]GDP and agonist (pα)” value is listed as −2.4 ± 0.3. For the same compound, the pKi in experiment [4] (+1 µM GTPγS, monophasic) is reported as 4.76 ± 0.05; in experiment [4] (+50 µM GDP, monophasic), 4.77 ± 0.05. The values for the pKi high in [4] (Control (crude membranes)) and in experiment [4] (GDP-less membranes) were 7.12 ± 0.09 and 7.77 ± 0.08, respectively. In addition, the pKi low in [4] (Control (crude membranes)) worked out at 4.78 ± 0.08; in experiment [4] (GDP-less membranes), 4.87 ± 0.09. For the same compound, the “flow[%]” value in experiment [4] (setting [16]) was determined as 50 ± 9%; in experiment [4] (GDP-less membranes) it was 9.6 ± 3.8 %. Further, the EMAX was 2.95 ± 0.09 fold increase over basal binding on Gi/o G-proteins [5] (Gi/o), 1.70 ± 0.02 fold increase over basal binding on Gs/olf G-proteins [8] (Gs/olf) and 1.20 ± 0.01 fold increase over basal binding at Gq/11 G-proteins [10] (Gq/11). For the same compound, the pEC50 at Gi/o G-proteins [5] (Gi/o) was 5.34 ± 0.10; on Gs/olf G-proteins [8] (Gs/olf), 4.76 ± 0.03; on Gq/11 G-proteins [10] (Gq/11), 4.72 ± 0.06. The “reduction of agonist affinity by GDP (factor of cooperativity β)” value in [9] came to 250 fold.
`Nc1nc2c(ncn2[C@@H]2O[C@H](COP(=O)(O)OP(=O)(O)O)[C@@H](O)[C@H]2O)c(=O)[nH]1` [GDP, guanosine diphosphate]: in experiment [11] (500 nM [3H]GDP, no ligand), the koff fast was 0.00122 s⁻¹ and the “sites with koff slow” value was determined as 40%. For the same compound, the “equilibrium dissociation constant for [3H]GDP (pKA)” value in experiment [3] (Eqn 7, all four agonists, mean ± SD, n=12) came out at 5.51 ± 0.05. The IC50 in [12] (read-out: IC50, homologous competition, 1 µM [3H]GDP) was 4480 nM. Further, the half-inhibitory concentration (IC50) in experiment [12] (read-out: IC50, homologous competition, 5 µM [3H]GDP) turned out to be 8550 nM. In addition, in experiment [12] (read-out: KD for [3H]GDP from homologous competition), the Kd was found to be 3490 nM. The Kd in [12] (read-out: KD, saturation binding, 0.3 to 10 µM [3H]GDP) is 3470 ± 30 nM. In the experiment on Gs/olf G-proteins [13], this compound displayed a Beq of 0.81 ± 0.04 fmol·µg^−1 protein and a koff of 0.00112 ± 0.00012 s⁻¹. For the same compound, in the experiment on Gi/o G-proteins [14] (Control), the Beq1 is recorded as 2.1 ± 0.2 fmol·µg^−1 protein, the Beq2 came to 1.1 ± 0.1 fmol·µg^−1 protein, the f2 was found to be 37 ± 5% and the koff1 was 0.00583 ± 0.0005 s⁻¹. The koff2 in the experiment on Gi/o G-proteins [14] (Control) was 0.000667 ± 6.7e-05 s⁻¹. For the same compound, in the experiment with Gi/o G-proteins [14] (control conditions (absence of carbachol), n=3), the “Beq, mono-exponential fit” value was determined as 2.8 ± 0.3 fmol·µg·prot^−1. The “factor of cooperativity α between [3H]NMS and GDP” value in experiment [9] (GDP-less membranes) is listed as 1. Moreover, in experiment [9] (absence of agonist), the “effect of GDP on [3H]NMS binding” value is “no effect”. Also, in experiment [15] (GDP-less membranes, 50 µM GDP), the “Beq of [35S]GTPγS” value was 1.21 ± 0.12 fmol·µg^−1protein. Moreover, in [15] (addition of 50 µM GDP), the “decrease of equilibrium binding of [35S]GTPγS” value is recorded as 4.7 fold, the “effect on rate of dissociation of [35S]GTPγS” value was “did not change” and the “slowing of rate of association of [35S]GTPγS” value came out at 3.2 fold.
In experiment [15] (setting [17]), `Nc1nc2c(ncn2[C@@H]2O[C@H](COP(=O)(O)OP(=O)(O)OP(O)(O)=S)[C@@H](O)[C@H]2O)c(=O)[nH]1` [GTPγS, guanosine-5′-γ−thiotriphosphate] returned a Beq of 5.66 ± 0.22 fmol·µg^−1protein and a koff of 9e-05 ± 3.61e-06 s⁻¹.
Consider `C[N+]1(C)[C@@H]2C[C@@H](OC(=O)[C@H](CO)c3ccccc3)C[C@H]1[C@@H]1O[C@@H]12` [NMS, N-methylscopolamine], for which, in experiment [2] (Figures 1 and 8), the “behaviour in [35S]GTPγS binding” value is recorded as “inverse agonist”. Further, the “effect on GDP dissociation” value in experiment [11] (100 nM NMS (Figure 4 right)) is “only slightly slows down”. For the same compound, in [3] (10 µM [3H]GDP, increasing ligand concentration), the “effect on [3H]GDP binding” value is “did not affect”. Besides, in experiment [3] (Figures 6 and 7), the “cooperativity between NMS and GDP” value is “neutral”. Moreover, in [15] (GDP-less membranes, 50 µM GDP +100 nM NMS), the “Beq of [35S]GTPγS” value is recorded as 1.20 ± 0.11 fmol·µg^−1protein. In [15] (setting [18]), the “effect on dissociation kinetics of [35S]GTPγS” value was “did not change” and the “slowing of association of [35S]GTPγS” value worked out at 25%.
As to `O=C1CCCN1CC#CCN1CCCC1` [Oxotremorine], the Kd at Gs/olf G-proteins [1] was 10.7 nM; on Gi/o G-proteins [6], 11.7 nM. For the same compound, the pα on Gs/olf G-proteins [1] (Gs/olf) is recorded as −0.78 ± 0.08; on Gi/o G-proteins [6] (Gi/o) it was −2.1 ± 0.2. The EC50 in experiment [2] was 1020 nM; on Gi/o G-proteins [5], 933 nM; on Gs/olf G-proteins [8] it was 7410 nM. In experiment [2], the “maximal increase of [35S]GTPγS binding (Emax)” value amounted to 2.8 fold increase. In addition, the “EMAX [fold over basal]” value in [2] is 2.78 ± 0.06 fold over basal. The compound further yielded a nH in experiment [2] of 0.92 ± 0.03. Moreover, in experiment [3] (10 µM [3H]GDP), the “factor of cooperativity α between binding of [3H]GDP and agonist (pα)” value is reported as −1.8 ± 0.1. The “flow[%]” value in experiment [4] (setting [16]) was found to be 66 ± 8%; in experiment [4] (GDP-less membranes) it was 13 ± 4 %. For the same compound, in [4] (GDP-less vs control membranes), the “change of high-affinity KI in GDP-less membranes vs control” value is “not changed”. Moreover, the Ki in experiment [4] (pKi high, Control (crude membranes)) was 11.7 nM; in [4] (pKi high, GDP-less membranes), 11.2 nM; in [4] (pKi, +1 µM GTPγS, monophasic), 550 nM; in experiment [4] (pKi, +50 µM GDP, monophasic) it was 417 nM. The EMAX on Gi/o G-proteins [5] (Gi/o) is given as 2.72 ± 0.05 fold increase over basal binding; on Gs/olf G-proteins [8] (Gs/olf), 1.53 ± 0.01 fold increase over basal binding. The “effect on [3H]GDP equilibrium binding” value on Gq/11 G-proteins [7] (Gq/11, 10 µM [3H]GDP) was “no effect”. In addition, the “reduction of agonist affinity by GDP (factor of cooperativity β)” value in [9] is reported as 60 fold. The “stimulation of [35S]GTPγS binding” value at Gq/11 G-proteins [10] (Gq/11, text) is “no stimulation”.
